Measured values from ChEMBL document CHEMBL4028848, “Discovery of N-{4-[5-(4-Fluorophenyl)-3-methyl-2-methylsulfanyl-3H-imidazol-4-yl]-pyridin-2-yl}-acetamide (CBS-3595), a Dual p38α MAPK/PDE-4 Inhibitor with Activity against TNFα-Related Diseases” (J Med Chem, 2017).
Calls of active or inactive are those of the source. The calls are words filed in the database; no cut-off is given here.

Key:
[1] = molecular target: Mitogen-activated protein kinase 10 (Homo sapiens) (UniProt P53779); experiment: Inhibition of JNK3 (unknown origin) at 10 uM relative to control
Sequence of Mitogen-activated protein kinase 10 (Homo sapiens) (P53779 whole entry): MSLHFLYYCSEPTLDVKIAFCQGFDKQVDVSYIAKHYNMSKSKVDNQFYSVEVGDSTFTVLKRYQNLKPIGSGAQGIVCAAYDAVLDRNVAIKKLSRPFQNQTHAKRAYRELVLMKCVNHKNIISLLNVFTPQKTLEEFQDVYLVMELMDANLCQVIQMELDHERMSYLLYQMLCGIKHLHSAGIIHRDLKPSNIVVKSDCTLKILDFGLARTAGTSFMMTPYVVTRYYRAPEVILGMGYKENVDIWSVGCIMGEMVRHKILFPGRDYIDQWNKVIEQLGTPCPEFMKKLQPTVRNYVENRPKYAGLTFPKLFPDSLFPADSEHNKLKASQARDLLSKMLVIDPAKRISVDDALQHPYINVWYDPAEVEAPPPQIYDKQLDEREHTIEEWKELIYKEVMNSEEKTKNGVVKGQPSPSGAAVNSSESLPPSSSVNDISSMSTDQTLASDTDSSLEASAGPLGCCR

Saccharomyces cerevisiae = experiment: Inhibition of yeast CK1 at 10 uM relative to control
[2] = molecular target: Dual specificity mitogen-activated protein kinase kinase 4 (Homo sapiens) (UniProt P45985); experiment: Inhibition of MKK4 (unknown origin) at 10 uM relative to control
Sequence of Dual specificity mitogen-activated protein kinase kinase 4 (Homo sapiens) (P45985 whole entry): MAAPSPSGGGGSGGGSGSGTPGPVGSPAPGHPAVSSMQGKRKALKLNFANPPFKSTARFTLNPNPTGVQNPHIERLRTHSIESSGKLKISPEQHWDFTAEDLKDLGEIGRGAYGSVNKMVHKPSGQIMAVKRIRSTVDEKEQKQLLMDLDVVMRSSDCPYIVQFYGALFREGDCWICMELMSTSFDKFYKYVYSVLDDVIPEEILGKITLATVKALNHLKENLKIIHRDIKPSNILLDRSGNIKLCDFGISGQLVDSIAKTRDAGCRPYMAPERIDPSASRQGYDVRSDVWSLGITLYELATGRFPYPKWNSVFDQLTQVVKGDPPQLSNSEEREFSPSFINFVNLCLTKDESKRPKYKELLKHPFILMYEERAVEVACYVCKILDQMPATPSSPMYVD

[3] = molecular target: Ephrin type-B receptor 2 (Homo sapiens) (UniProt P29323); experiment: Inhibition of EphB2 (unknown origin) at 10 uM relative to control
Sequence of Ephrin type-B receptor 2 (Homo sapiens) (P29323 whole entry): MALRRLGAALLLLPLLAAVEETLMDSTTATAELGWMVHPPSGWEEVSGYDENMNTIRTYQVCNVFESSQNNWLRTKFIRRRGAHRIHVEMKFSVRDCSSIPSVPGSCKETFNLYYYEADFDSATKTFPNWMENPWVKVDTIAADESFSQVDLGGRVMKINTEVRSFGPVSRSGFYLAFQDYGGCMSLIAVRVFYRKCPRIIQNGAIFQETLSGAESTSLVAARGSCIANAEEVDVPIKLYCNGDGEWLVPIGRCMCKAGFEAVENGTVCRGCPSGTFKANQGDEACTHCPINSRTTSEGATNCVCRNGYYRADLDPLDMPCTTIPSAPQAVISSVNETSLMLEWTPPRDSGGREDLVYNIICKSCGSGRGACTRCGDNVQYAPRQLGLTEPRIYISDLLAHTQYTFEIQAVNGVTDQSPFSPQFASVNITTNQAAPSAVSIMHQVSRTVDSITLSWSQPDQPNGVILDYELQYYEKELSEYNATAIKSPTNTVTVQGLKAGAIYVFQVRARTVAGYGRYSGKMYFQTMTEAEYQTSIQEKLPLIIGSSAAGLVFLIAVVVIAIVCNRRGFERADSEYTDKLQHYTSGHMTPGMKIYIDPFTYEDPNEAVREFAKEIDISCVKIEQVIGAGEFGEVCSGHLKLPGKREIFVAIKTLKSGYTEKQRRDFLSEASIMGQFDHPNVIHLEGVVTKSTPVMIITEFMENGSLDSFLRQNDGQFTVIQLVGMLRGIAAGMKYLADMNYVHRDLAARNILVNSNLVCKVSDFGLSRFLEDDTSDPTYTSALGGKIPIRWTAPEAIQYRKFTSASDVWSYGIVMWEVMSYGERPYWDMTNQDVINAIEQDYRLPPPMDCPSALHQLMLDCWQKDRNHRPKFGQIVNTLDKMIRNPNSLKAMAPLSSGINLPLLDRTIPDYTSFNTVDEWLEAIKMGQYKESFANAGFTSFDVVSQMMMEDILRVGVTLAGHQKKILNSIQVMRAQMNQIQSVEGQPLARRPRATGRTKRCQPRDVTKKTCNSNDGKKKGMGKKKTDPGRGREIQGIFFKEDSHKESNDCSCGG

[4] = molecular target: CDK3/Cyclin E (Homo sapiens) (UniProt P24864+Q00526); experiment: Inhibition of CDK3/cyclinE (unknown origin) at 10 uM relative to control; format: protein-complex assay
Sequence of CDK3/Cyclin E (Homo sapiens) (P24864 whole entry, looked up): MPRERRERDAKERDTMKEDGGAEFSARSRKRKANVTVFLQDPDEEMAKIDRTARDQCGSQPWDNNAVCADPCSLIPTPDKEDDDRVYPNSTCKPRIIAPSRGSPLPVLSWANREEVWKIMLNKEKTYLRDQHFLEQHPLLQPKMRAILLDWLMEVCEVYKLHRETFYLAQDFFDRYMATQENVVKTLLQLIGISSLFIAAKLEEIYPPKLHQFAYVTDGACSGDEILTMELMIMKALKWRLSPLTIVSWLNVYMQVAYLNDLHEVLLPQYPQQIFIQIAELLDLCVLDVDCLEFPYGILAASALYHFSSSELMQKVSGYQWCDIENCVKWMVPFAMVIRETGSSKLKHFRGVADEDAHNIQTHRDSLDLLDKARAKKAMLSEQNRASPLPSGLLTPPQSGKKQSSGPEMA
Sequence of CDK3/Cyclin E (Homo sapiens) (Q00526 whole entry, looked up): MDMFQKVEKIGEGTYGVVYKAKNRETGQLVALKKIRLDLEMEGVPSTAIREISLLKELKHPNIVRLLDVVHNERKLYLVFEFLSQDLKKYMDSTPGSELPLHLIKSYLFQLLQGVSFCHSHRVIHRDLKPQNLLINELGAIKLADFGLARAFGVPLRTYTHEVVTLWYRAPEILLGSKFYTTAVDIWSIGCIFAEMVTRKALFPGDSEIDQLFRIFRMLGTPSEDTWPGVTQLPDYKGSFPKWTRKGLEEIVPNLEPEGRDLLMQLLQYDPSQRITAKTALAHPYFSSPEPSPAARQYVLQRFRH

Cynomolgus monkey [5] = experiment: In vivo inhibition of P38 MAPKalpha in cynomolgus monkey assessed as decrease in TNFalpha level in LPS-stimulated whole blood at 12 mg/kg, po pretreated followed by LPS addition measured after 1 day relative to control; format: functional; details: Macaca fascicularis
Summary of the method: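 Cynomolgus monkeys were dosed orally, then whole blood was stimulated ex vivo with LPS. TNFα release was compared with vehicle-dosed animals.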

Liver [6] = experiment: Drug metabolism in rat liver microsomes assessed as 4-(4-(4-fluorophenyl)-1-methyl-2-(methylsulfinyl)-1H-imidazol-5-yl)pyridin-2-amine formation at 10 to 100 uM; format: ADME, microsome
Summary of the method: (§1)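 Test compound incubated at 10, 30 and 100 μM with liver microsomes from rat, Cynomolgus monkey or human, and metabolites monitored.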

Rattus norvegicus [7] = experiment: In vivo inhibition of P38 MAPKalpha in Sprague-Dawley rat assessed as decrease in LPS-stimulated TNFalpha level in serum at 3 mg/kg, po pretreated for 1 hr followed by LPS addition measured after 2 hrs relative to control; format: functional
[8] = Drug uptake in LPS-stimulated female Lewis rat serum at 10 mg/kg, po pretreated for 1 hrs followed by LPS addition measured after 1.5 hrs post dose; format: ADME, organism-based; details: read-out: Drug uptake
Summary of the method: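 Female Lewis rats, n = 8/group, dosed orally at 10 mg/kg at 1, 3 or 5 h before LPS challenge. Serum aliquots taken 1.5 h after LPS were used to measure drug concentration.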

Rattus norvegicus [9] = experiment: Antiarthritic activity in Lewis rat assessed as decrease in collagen-induced arthritic score at 25 mg/kg, po bid administered for 10 days; format: functional, organism-based
Summary of the method: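 Collagen-induced arthritis in male Lewis rats (5–6 per group). Groups received vehicle, dexamethasone 1 mg/kg, test item 50 mg/kg once daily, or 25 mg/kg twice daily for 10 days. Body weight, arthritic score and paw volume were monitored, and serum COMP was measured at the end.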

Mus musculus = experiment: Antiarthritic activity in human TNF transgenic mouse model assessed as reduction in cartilage damage at 20 to 50 mg/kg/day, po for 10 weeks; format: functional, organism-based
Summary of the method: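 Heterozygous human TNF transgenic mice (8 per group) were dosed orally for ten weeks with 20 or 50 mg/kg/day as a methylcellulose suspension, alongside vehicle and infliximab i.p. controls. Joint swelling and grip strength were scored weekly, and hind paws were examined histologically at the end.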

[10] = Cmax in mongrel dog at 30 mg/kg, po by LC-MS/MS analysis; format: ADME, organism-based, Canis lupus familiaris; set-up: dose 30 mg/kg, route oral; details: in vivo
Summary of the method: (§2)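 Oral single-dose PK; plasma concentrations of parent and metabolite measured. Dogs: blood sampled 0.25 to 24 h after dosing. Humans: healthy subjects, placebo-controlled single-blind randomized consecutive dosing, plasma sampled predose and 0.25–36 h post dose. 10 mg also given fasting and fed in crossover. Parameters derived from individual concentration–time profiles.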

[11] = AUC (0 to t) in Beagle dog at 40 mg/kg, po by LC-MS/MS analysis; format: ADME, organism-based, Canis lupus familiaris; details: in vivo
Summary of the method: (§3)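 Toxicokinetics from a maximum-tolerated-dose study in four Beagle dogs given 40 mg/kg orally. Plasma levels of both parent and its predominant metabolite were monitored.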

[12] = Cmax in female Sprague-Dawley rat at 30 mg/kg, po by LC-MS/MS analysis; format: ADME, organism-based; set-up: dose 30 mg/kg, route oral; details: in vivo
[13] = Half life in female Sprague-Dawley rat at 30 mg/kg, po by LC-MS/MS analysis; format: ADME, organism-based; details: in vivo
[14] = AUC (0 to infinity) in male Sprague-Dawley rat at 30 mg/kg, po by LC-MS/MS analysis; format: ADME, organism-based; set-up: dose 30 mg/kg, time infinity, route oral; details: in vivo
Summary of the method: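 Rats of each sex received a single oral dose of 30 mg/kg. Plasma concentration–time profiles of parent were determined separately for females and males.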

[15] = Half life in cynomolgus monkey at 20 mg/kg, po measured on day 1 and 27 post dose by LC-MS/MS analysis; format: ADME, organism-based, Macaca fascicularis; details: in vivo
Summary of the method: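 Cynomolgus monkeys were dosed orally at 6, 12 and 20 mg/kg daily in a 4-week toxicity study. Blood was sampled from 0.5 to 24 h post dose on days 1 and 27. Individual profiles of parent and metabolite gave Tmax, Cmax, T1/2 and AUC0–24.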

Rattus norvegicus [16] = experiment: Toxicity in single po dosed rat assessed as effect on respiratory rate at 30 mg/kg, po administered as single dose; format: organism-based; details: in vivo
Rattus norvegicus [17] = experiment: Toxicity in rat assessed as soft feces at 30 to 300 mg/kg, po administered as single dose; format: organism-based; details: in vivo
Cynomolgus monkey [18] = experiment: Toxicity in cynomolgus monkey assessed as effect on mean blood preasure at 6 to 20 mg/kg, po; format: organism-based, Macaca fascicularis; details: in vivo
Rattus norvegicus [19] = experiment: Toxicity in Sprague-Dawley rat assessed as premature death at 15 to 150 mg/kg, po administered via gavage for 28 days followed by 2 weeks off without dosing; format: organism-based; details: in vivo
Summary of the method: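 Sprague–Dawley rats, 10–16 per group, 144 in total. Daily dosing for 28 days with vehicle or 15, 50 or 150 mg/kg; the top dose came from a range-finding study. Six males and six females from the control and high-dose groups were followed through a further 2-week treatment-free period. Clinical signs and histopathology recorded.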

Rattus norvegicus [20] = experiment: Toxicity in Sprague-Dawley rat assessed as increase in hunched posture at 150 mg/kg, po administered via gavage for daily 28 days followed by 2 weeks off without dosing; format: organism-based; details: in vivo
Salmonella typhimurium = experiment: Genotoxicity in Salmonella typhimurium in absence of S9 fraction by Ames test; format: toxicity; details: salmonella enterica subsp. enterica serovar typhimurium
Summary of the method: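 Bacterial reverse mutation (Ames) test in S. typhimurium and E. coli strains, run with and without S9 mix.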

Homo sapiens [21] = experiment: Toxicity in human assessed as change in body weight at 50 mg, po administered as single dose; format: organism-based; details: in vivo
Homo sapiens [22] = experiment: Cmax in human assessed as 4-(4-(4-fluorophenyl)-1-methyl-2-(methylsulfinyl)-1H-imidazol-5-yl)pyridin-2-amine formation at 20 mg, po administered as single dose; format: ADME, organism-based; set-up: dose 20 mg, route oral; details: in vivo; summary of the method: as §2
[23] = molecular target: Mitogen-activated protein kinase 1 (Homo sapiens) (UniProt P28482); experiment: Inhibition of MAPK2 (unknown origin) at 10 uM
Sequence of Mitogen-activated protein kinase 1 (Homo sapiens) (P28482 whole entry): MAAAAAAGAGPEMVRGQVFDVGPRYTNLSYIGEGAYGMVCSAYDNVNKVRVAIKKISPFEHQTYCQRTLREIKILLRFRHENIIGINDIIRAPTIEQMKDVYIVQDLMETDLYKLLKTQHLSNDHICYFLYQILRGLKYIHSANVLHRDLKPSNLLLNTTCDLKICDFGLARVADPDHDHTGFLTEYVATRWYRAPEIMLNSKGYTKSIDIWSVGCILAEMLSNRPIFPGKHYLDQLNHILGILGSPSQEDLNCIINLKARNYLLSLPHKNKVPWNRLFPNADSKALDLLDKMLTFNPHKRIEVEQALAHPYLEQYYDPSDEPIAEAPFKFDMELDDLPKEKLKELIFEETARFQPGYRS

[24] = molecular target: Mitogen-activated protein kinase 11 (Homo sapiens) (UniProt Q15759); experiment: Inhibition of p38MAPK beta (unknown origin) at 10 uM relative to control
Sequence of Mitogen-activated protein kinase 11 (Homo sapiens) (Q15759 whole entry): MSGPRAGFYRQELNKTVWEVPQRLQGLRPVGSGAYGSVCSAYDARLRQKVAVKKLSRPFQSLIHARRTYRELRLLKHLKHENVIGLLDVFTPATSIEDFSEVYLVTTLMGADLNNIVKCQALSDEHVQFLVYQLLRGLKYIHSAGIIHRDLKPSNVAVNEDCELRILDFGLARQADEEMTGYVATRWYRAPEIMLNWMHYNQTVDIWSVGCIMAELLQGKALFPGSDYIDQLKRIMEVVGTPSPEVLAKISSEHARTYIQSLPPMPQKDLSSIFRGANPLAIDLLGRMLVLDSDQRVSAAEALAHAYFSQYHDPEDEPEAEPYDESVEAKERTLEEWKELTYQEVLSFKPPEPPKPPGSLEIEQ

Canis familiaris [25] = experiment: Cmax in Beagle dog assessed as 4-(4-(4-fluorophenyl)-1-methyl-2-(methylsulfinyl)-1H-imidazol-5-yl)pyridin-2-amine level at 40 mg/kg, po by LC-MS/MS analysis; format: ADME, organism-based, Canis lupus familiaris; set-up: dose 40 mg/kg, route oral; details: in vivo; summary of the method: as §3
Canis familiaris [26] = experiment: AUC (0 to t) in Beagle dog assessed as 4-(4-(4-fluorophenyl)-1-methyl-2-(methylsulfinyl)-1H-imidazol-5-yl)pyridin-2-amine level at 40 mg/kg, po by LC-MS/MS analysis; format: ADME, organism-based, Canis lupus familiaris; details: in vivo; summary of the method: as §3
Liver [27] = experiment: Drug level in rat liver microsomes treated with CBS-3595 at 10 to 100 uM; format: ADME, microsome; summary of the method: as §1

## CC(=O)Nc1cc(-c2c(-c3ccc(F)cc3)nc([S+](C)[O-])n2C)ccn1 (stereo not given)
[1]
  inhibition: 76%
Saccharomyces cerevisiae
  inhibition: 97%
[2]
  inhibition: 37%
[3]
  inhibition: 60%
[4]
  inhibition: 55%
Cynomolgus monkey [5]
  inhibition in vivo at 12 mg/kg: 50%
Liver [6]
  Drug metabolism: Metabolite_Detected
Rattus norvegicus [7]
  inhibition in vivo at 3 mg/kg: 88%
[8]
  concentration at 1.5 h: 237 ng/mL
Rattus norvegicus [9]
  Activity: Active
Mus musculus
  Activity: Active
[10]
  Cmax: 14.3 µM
[11]
  AUC(0-t): 93.4 µM·h
[12]
  Cmax: 4.8 µM
[13]
  half-life: 2.2 h
[14]
  AUC(0-inf): 29.8 µM·h
[15]
  half-life: 4.8 h
Rattus norvegicus [16]
  Activity: Non-Toxic
Rattus norvegicus [17]
  Activity: Toxic
Cynomolgus monkey [18]
  Activity: Non-Toxic
Rattus norvegicus [19]
  Activity: Non-Toxic
Rattus norvegicus [20]
  Activity: Toxic
Salmonella typhimurium
  Activity: Non-Toxic
Homo sapiens [21]
  Activity: Non-Toxic
Homo sapiens [22]
  Cmax: 0.309 µM

## Cn1c([S+](C)[O-])nc(-c2ccc(F)cc2)c1-c1ccnc(N)c1 (stereo not given)
[23]
  inhibition: inactive
[24]
  inhibition: inactive
Canis familiaris [25]
  Cmax: 5.1 µM
Canis familiaris [26]
  AUCt: 86.5 µM·h
Liver [27]
  Drug metabolism: Metabolite_Detected
